Source: ChEMBL document CHEMBL1141811, “Remangilones A-C, new cytotoxic triterpenes from Physena madagascariensis” (J Nat Prod, 1999)
Active and inactive are the calls of the source. The calls are words filed in the database; no cut-off is given here.

Key:
MDA-MB-435 [1] = test: Induction of apoptosis in human MDA-MB-435 cells assessed as change in nuclear morphology at 50 nM by fluorescence microscopy; format: functional, cell-based
In short: (§1)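 MDA-MB-435 cells plated in DFCI-1 medium at (3-5) × 10^4 cells/35-mm dish and attached 24 h (37 °C, 6.5% CO2). Treated 48 h, then attached cells were examined by fluorescence microscopy for nuclear shrinkage and chromatin condensation or fragmentation. 50 nM paclitaxel served as positive control.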

[2] = Cytotoxicity against human 70N cells by SRB assay; format: cell-based
In short: (§2)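 Cells washed in PBS, resuspended in DFCI-1 medium and seeded in triplicate at 4000/0.2 mL/well. After 24 h attachment (37 °C, 6.5% CO2), cells got 0.1–40.0 μM compound (DMSO below 0.2% final; DMSO controls) for 48 h. Cells were then PBS-washed and SRB-stained, and dye was redissolved in 10 mM Tris·HCl and read at 550 nm. IC50 taken as 50% reduction of relative cell number.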

MDA-MB-231 [3] = test: Cytotoxicity against human MDA-MB-231 cells assessed as change from polarized to spherical cellular morphology by SRB assay; format: functional, cell-based
MDA-MB-435 [4] = test: Cytotoxicity against human MDA-MB-435 cells by SRB assay; format: functional, cell-based; in short: as §2
MDA-MB-435 [5] = test: Cytotoxicity against human MDA-MB-435 cells assessed as change from polarized to spherical cellular morphology by SRB assay; format: functional, cell-based
MDA-MB-435 [6] = test: Induction of apoptosis in human MDA-MB-435 cells assessed as change in nuclear morphology at 2.3 uM by fluorescence microscopy; format: functional, cell-based; in short: as §1
MDA-MB-231 [7] = test: Cytotoxicity against human MDA-MB-231 cells by SRB assay; format: functional, cell-based; in short: as §2
MDA-MB-435 [8] = test: Cytotoxicity against human MDA-MB-435 cells at 2.3 uM treated for 24 hrs and subsequently cultured in drug-free medium for 96 hrs by SRB assay; format: functional, cell-based
In short: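 MDA-MB-435 cells in DFCI-1 medium, seeded in triplicate at 4000/well and attached 24 h at 37 °C. Exposed to 2.3 μM compound for 24 h at 37 °C, then cultured in drug-free DFCI-1 medium for 96 h. Viability read by SRB staining with absorbance at 550 nm.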

Row | SMILES | Activity (MDA-MB-435 [1]) | IC50 [2] [µM] | Activity (MDA-MB-231 [3]) | IC50 (MDA-MB-435 [4]) [µM] | Activity (MDA-MB-435 [5]) | Activity (MDA-MB-435 [6]) | IC50 (MDA-MB-231 [7]) [µM] | Activity (MDA-MB-435 [8])
1 | CC(=O)O[C@H]1C(=O)[C@@]2(C)[C@H]([C@H](OC(=O)c3ccccc3)[C@]3(O)C[C@H](OC(=O)[C@H](O)[C@@H](NC(=O)c4ccccc4)c4ccccc4)C(C)=C1C3(C)C)[C@]1(OC(C)=O)CO[C@@H]1C[C@@H]2O | Active | – | – | – | – | – | – | –
2 | CC1=C2CC[C@]3(C)[C@H](CC=C4[C@@H]5CC(C)(C)CC[C@@H]5C(=O)[C@H](O)[C@]43C)[C@@]2(C)C=C(O)C1=O [REMANGILONE A] | – | 40.5 | Active | 8.5 | Active | Active | 6.6 | Active
